Experiments:
[1] = melting temperature; fluorescence melt of hairpins on a sequencing array, two-state fit, raised by 9.35 °C to match UV melts; details: sodium 0.088 M
How it was run: (§1)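 Cy3 signals were normalised both to pre-quench Cy3 and to control constructs. They came from library hairpins carrying annealed Cy3 and quencher oligos on a sequenced MiSeq flow cell, imaged in 50 mM Na-HEPES pH 8.0, 25 mM NaCl, in 2.5 °C steps up to 60 °C. Bootstrapped two-state fits gave melting temperature and folding enthalpy, and four replicates were combined by inverse variance. Fitted temperatures were then raised by 9.35 °C to match UV melts.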

[2] = folding enthalpy; higher = less favourable; fluorescence melt of hairpins on a sequencing array, two-state fit; details: sodium 0.088 M
How it was run: as §1

| Sequence | Tm [1] [°C] | folding enthalpy [2] [kcal/mol] |
| --- | --- | --- |
| GAGTGCGAAAGCAGTCTC ((((((....)))..))) | 58.1 | -23.7 |
| GAGTGCGAAAGCATCTC ((((((....))).))) | 52.1 | -21 |
| GAGTGCGGAAACACACCC (.(((.(....).))).) | 28.1 | -15.5 |
| GAGTGCGGAAACGCGTTC ((..(((....)))..)) | 34.3 | -13 |
| GAGTGCGGAAACGTGCTC (((..((....))..))) | 49.5 | -38 |
| GAGTGGGGAAACCCACTC (((((((....))))))) | 67.7 | -29.8 |
| GAGTGGGGAAACCTGCTC (((..((....))..))) | 39.8 | -26.6 |
| GAGTGTCCGAAAGGACTC (((..(((....)))))) | 31.9 | -8.71 |
| GAGTGTGGAAACACATTC ((.((((....)))).)) | 42.5 | -17.6 |
| GAGTTACGAAAGTACCTC (((.(((....))).))) | 40.3 | -24.6 |
| GAGTTCCGAAAGGAGCTC (((.(((....))).))) | 57.1 | -37 |
| GAGTTCCGAAAGGATCTC (((.(((....))).))) | 47.3 | -29.3 |
| GAGTTCGGAAACGAACTC (((((((....))))))) | 67.3 | -39.4 |
| GAGTTCGGAAACGAATTC ((.((((....)))).)) | 44 | -30.8 |
| GAGTTCGGAAACGAGCTC (((.(((....))).))) | 51.7 | -31.3 |
| GAGTTCGGAAACGGATTC ((.(.((....)).).)) | 27.3 | -17.4 |
| GAGTTGCGAAAGCATCTC (((.(((....))).))) | 50.1 | -28.6 |
| GAGTTGGGAAACCGACTC ((((.((....)).)))) | 51.5 | -40.2 |
| GAGTTTGAAAAAACTC ((((((....)))))) | 50.8 | -32.2 |
| GAGTTTGGAAACAAACCC (.(((((....))))).) | 37.3 | -18.5 |
| GAGTTTGGAAACAAACTC (((((((....))))))) | 58.3 | -43.1 |
| GATAACCGAAAGGTGATC (((.(((....))).))) | 47.8 | -27.9 |
| GATAACGAAAGTTAGATC ((((((....)))..))) | 35.3 | -16.8 |
| GATAACGAAAGTTATC ((((((....)))))) | 53.9 | -32.9 |

| Sequence | Tm [1] [°C] | folding enthalpy [2] [kcal/mol] |
| --- | --- | --- |
| GATAACGGAAACGTTATC (((((((....))))))) | 56.4 | -47.8 |
| GATAACGGAAACGTTGTC ((.((((....)))).)) | 45.8 | -28 |
| GATAAGCGAAAGCTGATC (((.(((....))).))) | 47.5 | -26.3 |
| GATAAGGGAAACCCTATC ((((.((....)).)))) | 30.6 | -15.6 |
| GATAAGGGAAACCTTATC (((((((....))))))) | 49.7 | -44.2 |
| GATAAGGGAAACCTTGTC ((.((((....)))).)) | 37.9 | -20.7 |
| GATAATGGAAACATTGTC ((.((((....)))).)) | 36.2 | -31.2 |
| GATACACGAAAGTGATC (((.(((....)))))) | 36.8 | -12.4 |
| GATACAGAAATGTATC ((((((....)))))) | 44.8 | -30.3 |
| GATACCGAAAGGTGATC ((((((....))).))) | 38.1 | -15.7 |
| GATACCGGAAACGGTATC (((((((....))))))) | 65 | -34.2 |
| GATACGAAAGTATC (((((....))))) | 56.6 | -32.2 |
| GATACGCGAAAGCGATC (((.(((....)))))) | 37.7 | -13.1 |
| GATAGACCGAAAGGTATC (((..(((....)))))) | 28.2 | -11.3 |
| GATAGACGAAAGTCCATC (((.(((....))).))) | 35.1 | -13.3 |
| GATAGACGAAAGTCGATC (((.(((....))).))) | 51.2 | -25.9 |
| GATAGCGAAAGCTAATC ((((((....))).))) | 40.7 | -12.8 |
| GATAGCGAAAGCTCGATC ((((((....)))..))) | 24.8 | -10.1 |
| GATAGCGAAAGCTGGATC ((((((....)))..))) | 29.6 | -12.9 |
| GATAGCGAAAGCTTGATC ((((((....)))..))) | 25.1 | -8.2 |
| GATAGCGGAAACACTATC (((((.(....).))))) | 36.5 | -27.6 |
| GATAGCGGAAACGCTATC (((((((....))))))) | 65.7 | -34.4 |
| GATAGTGAAAACTATC ((((((....)))))) | 48.4 | -30.1 |
| GATAGTGGAAACGCTATC (((((.(....).))))) | 42.9 | -25.7 |

| Sequence | Tm [1] [°C] | folding enthalpy [2] [kcal/mol] |
| --- | --- | --- |
| GATATAACGAAAGTTATC (((..(((....)))))) | 30.6 | -15.6 |
| GATATACCGAAAGGTATC (((..(((....)))))) | 32.8 | -13.3 |
| GATATACGAAAGTAAATC (((.(((....))).))) | 33 | -14.6 |
| GATATAGCGAAAGCTATC (((..(((....)))))) | 33.9 | -10.1 |
| GATATAGGAAACTGTATC ((((.((....)).)))) | 34.6 | -21.4 |
| GATATCCGAAAGGAGATC (((.(((....))).))) | 49.9 | -33.1 |
| GATATCGCGAAAGCGATC (((..(((....)))))) | 35.2 | -7.08 |
| GATATGCCGAAAGGCATC (((..(((....)))))) | 38.5 | -7.19 |
| GATATGGAAACATATC ((((((....)))))) | 46.1 | -29.7 |
| GATATGGGAAACCACATC (((.(((....))).))) | 28.4 | -15 |
| GATATGGGAAACCATACC (.(((((....))))).) | 29.5 | -15 |
| GATATGGGAAACCGTATC ((((.((....)).)))) | 43 | -32 |
| GATATTGAAAAATATC ((((((....)))))) | 37 | -22.6 |
| GATATTGCGAAAGCAATC (((..(((....)))))) | 35.4 | -8.38 |
| GATATTGGAAACAATATC (((((((....))))))) | 48.8 | -45.2 |
| GATCAAAAACTTGATC ((((((....)))))) | 34.9 | -26.5 |
| GATCAAAACTTTGATC ((((((....)))))) | 46.6 | -35.9 |
| GATCAAAAGCTTGATC ((((((....)))))) | 38 | -25.6 |
| GATCAAAATCTTGATC ((((((....)))))) | 39.9 | -27.8 |
| GATCAAACAGTTGATC ((((((....)))))) | 38.5 | -25.8 |
| GATCAAACCCTTGATC ((((((....)))))) | 42.7 | -33.4 |
| GATCAAACGTTGATC ((((((...)))))) | 39.5 | -28.1 |
| GATCAAAGCTTGATC ((((((...)))))) | 40.1 | -28.1 |
| GATCAAATCATTGATC ((((((....)))))) | 41.8 | -32.8 |

| Sequence | Tm [1] [°C] | folding enthalpy [2] [kcal/mol] |
| --- | --- | --- |
| GATCAAATGTTTGATC ((((((....)))))) | 45.1 | -34.6 |
| GATCAAATTCTTGATC ((((((....)))))) | 41.4 | -32.6 |
| GATCAAATTTTGATC ((((((...)))))) | 43 | -31.4 |
| GATCAACACATTGATC ((((((....)))))) | 44.9 | -36.9 |
| GATCAACACGTTGATC ((((((....)))))) | 53.6 | -40.2 |
| GATCAACACTTGATC ((((((...)))))) | 40.5 | -31.6 |
| GATCAACAGCTTGATC ((((((....)))))) | 39.5 | -29.1 |
| GATCAACATCTTGATC ((((((....)))))) | 41.5 | -28.1 |
| GATCAACATGTTGATC ((((((....)))))) | 54.7 | -56.2 |
| GATCAACATTTTGATC ((((((....)))))) | 42.6 | -31.1 |
| GATCAACCCCTTGATC ((((((....)))))) | 45.5 | -35.2 |
| GATCAACCTTTTGATC ((((((....)))))) | 41.8 | -29.7 |
| GATCAACGGTTTGATC ((((((....)))))) | 40.9 | -30.1 |
| GATCAACGTCTTGATC ((((((....)))))) | 42.6 | -30.9 |
| GATCAACTAATTGATC ((((((....)))))) | 40.8 | -28.4 |
| GATCAACTATTTGATC ((((((....)))))) | 42.4 | -31.5 |
| GATCAACTGTTGATC ((((((...)))))) | 44.2 | -36.1 |
| GATCAACTTCTTGATC ((((((....)))))) | 43.9 | -30 |
| GATCAAGAGGTTGATC ((((((....)))))) | 37.9 | -24.2 |
| GATCAAGATTTGATC ((((((...)))))) | 40.7 | -29.6 |
| GATCAAGCATTGATC ((((((...)))))) | 52.1 | -47.9 |
